Measured values of several laboratories.
Target: Alpha-2A adrenergic receptor (ADRA2A, Homo sapiens, UniProt P08913)
One construct used (P08913 1-465): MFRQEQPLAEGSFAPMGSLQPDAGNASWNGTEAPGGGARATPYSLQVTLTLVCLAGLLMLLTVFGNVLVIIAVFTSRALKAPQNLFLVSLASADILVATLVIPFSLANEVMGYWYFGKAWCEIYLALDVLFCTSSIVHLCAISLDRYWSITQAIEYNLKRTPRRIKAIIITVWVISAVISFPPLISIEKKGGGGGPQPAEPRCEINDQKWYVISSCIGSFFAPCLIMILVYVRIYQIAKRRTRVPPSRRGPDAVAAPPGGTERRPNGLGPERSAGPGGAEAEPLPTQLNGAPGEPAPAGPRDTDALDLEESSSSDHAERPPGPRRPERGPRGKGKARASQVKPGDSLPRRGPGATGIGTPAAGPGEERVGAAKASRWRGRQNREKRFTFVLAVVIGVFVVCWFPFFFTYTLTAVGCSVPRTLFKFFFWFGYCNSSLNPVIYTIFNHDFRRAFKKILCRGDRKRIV

SMILES	read-out	method	concentration	measurement	result
O=C(Nc1cccnn1)N1CCN([C@@H]2CCOc3cc(C(F)(F)F)ccc32)CC1	ligand displacement	–	20 µM	inhibition	7%
Nc1ncc(-c2nc(N3CCOCC3)nc(N3CCOCC3)n2)c(C(F)F)n1	cell-free assay	radioligand	10 µM	remaining signal	114%
CC(C)N1CCC[C@H]1CNC(=O)c1cn(C2CCCC2)c(=O)c2c1c1ccccc1n2C	ligand displacement	radioligand	10 µM	inhibition	37%
COc1ccc(S(=O)(=O)N2CCCCC2)cc1C	ligand displacement	radioligand	10 µM	inhibition	< 30%
COCc1c(-c2cc3cc(C)cc(OC)c3s2)c2c(N)ncnn2c1CN1CCNC(=O)C1	ligand displacement	radioligand	10 µM	inhibition	26%
N#CC1(c2ccccn2)CCN(Cc2cc(C(=O)O)c(=O)n3ccccc23)CC1	cell-free assay	–	10 µM	inhibition	-25.7%
Clc1ccc2c(C3CCN(CCc4c[nH]c5ccccc45)CC3)c[nH]c2c1	ligand displacement	radioligand	10 µM	inhibition	82%
Cc1c(N2CCNCC2)nc2ccc(Br)cc2c1C(=O)NC[C@H](CCC(=O)O)c1ccccc1Cl	ligand displacement	–	10 µM	inhibition	65%
CC(C)Cn1cnc2c(N)nc3ccccc3c21	ligand displacement	radioligand	10 µM	inhibition	58%
